The list is not random: actives were taken first. Their share in the collection is about 2.1%.
CHRM1 PAM: positive allosteric modulators of human M1 muscarinic receptor; P11229; CHO-K1 hM1, Fluo-8 calcium fluorescence, ACh EC20; 0% = ACh EC20, 100% = maximal ACh; activation, % at 3 µM; 360,000 compounds, 0.088% hits; AID 588819; in the data active = activation above about 19%, passing the limit was not always enough
Target sequence (P11229 whole entry, looked up): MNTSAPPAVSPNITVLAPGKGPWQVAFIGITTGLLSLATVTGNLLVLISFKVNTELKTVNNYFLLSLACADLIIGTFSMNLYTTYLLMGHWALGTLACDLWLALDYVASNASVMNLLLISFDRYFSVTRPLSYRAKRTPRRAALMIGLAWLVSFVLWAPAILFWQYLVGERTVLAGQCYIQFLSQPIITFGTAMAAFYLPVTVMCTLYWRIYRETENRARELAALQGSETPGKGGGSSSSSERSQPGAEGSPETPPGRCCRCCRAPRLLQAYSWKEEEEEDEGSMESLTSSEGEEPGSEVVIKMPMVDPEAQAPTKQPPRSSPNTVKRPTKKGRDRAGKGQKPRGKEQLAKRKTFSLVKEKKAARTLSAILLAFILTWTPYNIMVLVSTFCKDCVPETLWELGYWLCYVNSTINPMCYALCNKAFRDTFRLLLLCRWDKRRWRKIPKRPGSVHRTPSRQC
M5 ag: CHRM5 agonism in calcium assay. P08912. AID 624037. 360,000 compounds, 0.19% hits. CHO-K1 hM5 cells, Fluo-8 calcium fluorescence; 0% DMSO wells, 100% maximal acetylcholine response. activation, % at 3 µM;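 active = activation above the run's mean over test compounds plus 3 SD, cut at about 23% in these data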;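 note: signal is peak over basal fluorescence ratio across the kinetic read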
CHRM5 antagonist: CHRM5 antagonism in calcium assay; AID 624040; 360,000 compounds, 0.59% hits; P08912; CHO-hM5 cells, Fluo-8 calcium fluorescence, ACh EC80; inhibition, % at 3 µM;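 active = inhibition above a per-plate cutoff, the mean of that plate's test compounds plus 3 SD, cut at about 27% in these data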;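 note: 0% = acetylcholine EC80 with DMSO and 100% = DMSO without agonist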
M1 antag: antagonists of human M1 muscarinic receptor; CHO-K1 hM1, Fluo-8 calcium fluorescence, ACh EC80 antagonist; inhibition, % at 3 µM; AID 588852; 360,000 compounds, 1.3% hits;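 active = percent inhibition above its own plate's cutoff, namely the mean of that plate's compound wells plus 3 SD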;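 note: peak over basal fluorescence ratio during 140 s after agonist addition; 0% = ACh EC80 plus DMSO and 100% = DMSO alone without agonist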
CHRM5 PAM: potentiates acetylcholine response at human M5 receptor; 360,000 compounds, 0.3% hits; AID 624038; P08912; activation, % at 3 µM; CHO-K1 hM5, Fluo-8 calcium, ACh EC20 PAM; 0% = ACh EC20, 100% = ACh EC100;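 active = activation above the run cutoff, the mean activation of all test compounds plus 3 SD, cut at about 18% in these data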
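Assay system: CHO-K1 hM5 cells / Incubation: Fluo-8 loading 80 min at 37 °C plus 30 min room temperature / Technique: Fluo-8 calcium dye fluorescence, kinetic read / Repeats: single replicate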
M1 ag: agonists of human M1 muscarinic receptor; P11229; 360,000 compounds, 0.33% hits; activation, % at 3 µM; CHO-K1 hM1, Fluo-8 calcium fluorescence, agonist mode; 0% DMSO, 100% acetylcholine EC100; AID 588814;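 active = activation above the run's mean compound activation plus 3 SD, cut at about 16% in these data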;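 note: peak over basal fluorescence ratio within a 140 s kinetic read after compound addition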
* marks the source's active call; other numbers are inactive results.

How did CC[C@]12C(=O)N(C)C[C@H]([C@@H]3C(=O)N(C)C(=O)[C@@H]31)N2C(=O)c1ccc(C(C)(C)C)cc1 do in these assays?
CHRM1 PAM: 1.6; M5 ag: -0.1; CHRM5 antagonist: 5.6; M1 antag: 0.1; CHRM5 PAM: 4.5; M1 ag: -3.3

Results for Cc1nnc(SCC(=O)Nc2ccccc2F)n(N)c1=O ?
CHRM1 PAM: 8.2; M5 ag: -2.8; CHRM5 antagonist: 7.2; M1 antag: -10.9; CHRM5 PAM: -5.1; M1 ag: -1.9

Results for COc1cccc(CCNC(=O)C2CCCN(c3ncnc4c3nc3n4CCCCC3)C2)c1OC (configuration not stated) ?
CHRM1 PAM: 1.4; M5 ag: -4.4; CHRM5 antagonist: 12.4; M1 antag: 0.5; CHRM5 PAM: -7.0; M1 ag: -5.0

Results for COC(=O)c1cc(CSc2nc3ccccc3c(=O)n2C)oc1C ?
CHRM1 PAM: -31.2; M5 ag: 2.3; CHRM5 antagonist: 13.8; M1 antag: 66.6*; CHRM5 PAM: -13.3; M1 ag: -4.9

Results for C[C@H](NC(=O)c1ccc(C(C)(C)C)cc1)C(=O)N1CCC2(CC1)NCCc1[nH]cnc12 ?
CHRM1 PAM: -0.3; M5 ag: -3.1; CHRM5 antagonist: 7.0; M1 antag: -1.2; CHRM5 PAM: 1.8; M1 ag: -14.6

Results for Cc1ccc(NC(=O)c2cc([N+](=O)[O-])ccc2N2CCOCC2)cc1C ?
CHRM1 PAM: 6.8; M5 ag: -1.8; CHRM5 antagonist: -5.6; M1 antag: -5.4; CHRM5 PAM: 4.2; M1 ag: -4.8

How did N#CC(C#N)=C(Nc1ccc(F)cc1)SCc1cccc(Br)c1 do in these assays?
CHRM1 PAM: -9.9; M5 ag: 6.2; CHRM5 antagonist: 31.9*; M1 antag: 23.8; CHRM5 PAM: -19.4; M1 ag: 2.6

What do the screens show for `COc1ccc(CCNC(=O)c2ccc(CSc3ccc(Cl)cc3)o2)cc1OC`?
M5 ag: 4.3; CHRM5 antagonist: 22.3; CHRM5 PAM: -25.2

What do the screens show for `Cn1nc(C(F)(F)F)c(/C=N/OC(=O)c2ccccc2)c1SCc1ccccc1Cl`?
CHRM1 PAM: -20.8; M5 ag: -5.3; CHRM5 antagonist: 3.8; M1 antag: 41.2*; CHRM5 PAM: -11.3; M1 ag: -4.9

How did Cc1onc(-c2ccccc2Cl)c1C(=O)N1CCN(C/C=C/c2ccccc2)CC1 do in these assays?
CHRM1 PAM: -14.9; M5 ag: -0.7; CHRM5 antagonist: 4.2; M1 antag: 0.5; CHRM5 PAM: -13.8; M1 ag: -2.1

Results for CCc1ccc(Nc2n[n+](-c3ccccc3)c(-c3ccc(N(CC)CC)cc3)s2)cc1 ?
CHRM1 PAM: -13.4; M5 ag: 18.6; CHRM5 antagonist: 35.6*; M1 antag: 38.8*; CHRM5 PAM: -15.8; M1 ag: 9.4

How did CCn1c(/C=C/Nc2ccccc2)[n+](CC)c2cc(Cl)c(Cl)cc21 do in these assays?
CHRM1 PAM: -3.1; M5 ag: -5.5; CHRM5 antagonist: -0.1; M1 antag: 4.5; CHRM5 PAM: -1.9; M1 ag: -9.6

Results for N[C@@H](C(=O)N[C@@H]1C(=O)N2C(C(=O)O)=C(Cl)CS[C@H]12)c1ccccc1 ?
CHRM1 PAM: -2.8; M5 ag: 15.6; CHRM5 antagonist: 5.8; M1 antag: -27.7; CHRM5 PAM: -12.6; M1 ag: 17.7*

How did CN(C)C(CNC(=O)c1cc(S(=O)(=O)N(C)Cc2ccccc2)ccc1Cl)c1ccco1 (configuration not stated) do in these assays?
CHRM1 PAM: -12.6; M5 ag: 3.9; CHRM5 antagonist: 15.1; M1 antag: 31.3*; CHRM5 PAM: -15.0; M1 ag: -1.0

What do the screens show for `COc1cccc(OC)c1OCCCN1CCC(Cc2ccccc2)CC1`?
CHRM1 PAM: -24.1; M5 ag: -14.6; CHRM5 antagonist: 7.0; M1 antag: 45.3*; CHRM5 PAM: -8.1; M1 ag: -5.3

What do the screens show for `O=C1CSC(c2ccncc2)N1Cc1ccc(F)cc1` (configuration not stated)?
CHRM1 PAM: 8.4; M5 ag: -3.1; CHRM5 antagonist: -0.4; M1 antag: -16.5; CHRM5 PAM: 2.7; M1 ag: -0.5

Results for O=c1[nH]n(-c2ncnc3c2cnn3-c2ccccc2)c(=O)c2ccccc12 ?
CHRM1 PAM: 2.0; M5 ag: 0.8; CHRM5 antagonist: 5.1; M1 antag: 1.5; CHRM5 PAM: -4.3; M1 ag: -2.4

How did O=C(NCCCN1CCOCC1)C(=O)N/N=C/c1c2ccccc2cc2ccccc12 do in these assays?
CHRM1 PAM: -23.9; M5 ag: -7.7; CHRM5 antagonist: 7.3; M1 antag: 65.2*; CHRM5 PAM: -15.7; M1 ag: -10.7

How did CC1CCN(CC(=O)Nc2ccccc2-c2ccccc2)CC1 do in these assays?
CHRM1 PAM: -33.6; M5 ag: -6.2; CHRM5 antagonist: 9.3; M1 antag: 32.5*; CHRM5 PAM: -24.3; M1 ag: -11.5

How did COc1ccc(CCNCCC(c2ccccc2)c2ccccc2)cc1OC do in these assays?
CHRM1 PAM: -24.3; M5 ag: 0.0; CHRM5 antagonist: 6.5; M1 antag: 30.4; CHRM5 PAM: -8.4; M1 ag: -3.4

Results for CCN1C(=O)[C@@H]2Cc3c([nH]c4ccccc34)C(c3ccc(OC)cc3)N2C1=S (some centres not stated) ?
CHRM1 PAM: -30.8; M5 ag: -1.1; CHRM5 antagonist: 28.8*; M1 antag: 70.6*; CHRM5 PAM: -18.0; M1 ag: -4.0

Results for COc1cc(C(=O)OCCCN2CCOCC2)ccc1O ?
CHRM1 PAM: 0.3; M5 ag: 3.4; CHRM5 antagonist: -2.2; M1 antag: 1.0; CHRM5 PAM: 9.1; M1 ag: -7.2

How did CCc1ccc(Nc2n[n+](-c3ccccc3)c(-c3c(Cl)cccc3Cl)s2)cc1 do in these assays?
CHRM1 PAM: -26.0; M5 ag: 48.9*; CHRM5 antagonist: 69.6*; M1 antag: 48.6*; CHRM5 PAM: -25.5; M1 ag: 18.5*

Results for CCN(CC)c1ccc(/C=C2\C(=O)c3ccc(C(=O)O)cc3C2=O)cc1 ?
CHRM1 PAM: -28.9; M5 ag: 31.6*; CHRM5 antagonist: 25.3; M1 antag: 62.3*; CHRM5 PAM: -20.6; M1 ag: 126.2*

Source: PubChem
